The values that follow come from ChEMBL document CHEMBL4732101, “Novel quinolone-based potent and selective HDAC6 inhibitors: Synthesis, molecular modeling studies and biological investigation” (Eur J Med Chem, 2021).

The target in data set [1] is T1, Protein deacetylase HDAC6 (Homo sapiens) (UniProt Q9UBN7).
T1 sequence (whole entry): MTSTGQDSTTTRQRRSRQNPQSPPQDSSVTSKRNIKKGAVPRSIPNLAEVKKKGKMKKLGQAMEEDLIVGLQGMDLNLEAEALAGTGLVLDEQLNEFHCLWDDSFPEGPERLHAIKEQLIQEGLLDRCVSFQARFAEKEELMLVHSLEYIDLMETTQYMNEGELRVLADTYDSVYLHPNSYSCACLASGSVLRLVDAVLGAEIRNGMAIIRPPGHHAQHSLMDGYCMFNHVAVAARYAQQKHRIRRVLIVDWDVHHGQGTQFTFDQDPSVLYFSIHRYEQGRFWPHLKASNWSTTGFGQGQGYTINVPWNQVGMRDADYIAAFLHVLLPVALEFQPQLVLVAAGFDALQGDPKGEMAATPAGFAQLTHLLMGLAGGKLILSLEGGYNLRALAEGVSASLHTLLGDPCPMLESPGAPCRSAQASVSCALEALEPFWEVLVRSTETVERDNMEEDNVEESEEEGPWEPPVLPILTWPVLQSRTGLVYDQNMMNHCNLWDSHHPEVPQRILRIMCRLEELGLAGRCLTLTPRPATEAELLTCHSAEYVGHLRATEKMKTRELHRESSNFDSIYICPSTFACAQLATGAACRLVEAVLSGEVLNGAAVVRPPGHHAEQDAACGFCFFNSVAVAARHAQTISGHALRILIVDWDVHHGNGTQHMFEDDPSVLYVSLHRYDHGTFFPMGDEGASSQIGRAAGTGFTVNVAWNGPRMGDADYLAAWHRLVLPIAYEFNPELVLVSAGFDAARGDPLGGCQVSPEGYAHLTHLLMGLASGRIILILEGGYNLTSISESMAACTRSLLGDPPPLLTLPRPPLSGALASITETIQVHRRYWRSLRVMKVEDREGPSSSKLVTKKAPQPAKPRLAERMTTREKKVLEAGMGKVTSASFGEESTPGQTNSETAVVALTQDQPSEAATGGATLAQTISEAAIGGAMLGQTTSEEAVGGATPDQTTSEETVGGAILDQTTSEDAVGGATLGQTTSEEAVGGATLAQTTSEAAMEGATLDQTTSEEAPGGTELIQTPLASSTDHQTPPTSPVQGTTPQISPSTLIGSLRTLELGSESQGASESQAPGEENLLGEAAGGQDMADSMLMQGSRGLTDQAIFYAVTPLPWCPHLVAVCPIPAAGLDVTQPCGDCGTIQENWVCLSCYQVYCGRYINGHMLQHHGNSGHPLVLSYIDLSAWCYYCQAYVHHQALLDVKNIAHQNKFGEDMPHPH
Briefly: Inhibition of HDAC6 in human HCT-116 cells assessed as increase in alpha-tubulin acetylation at 10 uM measured after 12 to 24 hrs by Western blot analysis relative to control. As to conditions: time 12-24 hrs. The class given is cell-based. The gist of the method:
(§1)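 HCT-116 or U937 cells treated at 10 µM for 12 and 24 h. […] Western blot used 40 µg total protein or 5 µg acid-extracted histone. Blots probed for cleaved PARP, acetylated tubulin, H3K9/14ac and Hsp90(AcLys294), normalized to GAPDH or H4. Compared with control cells by one-way ANOVA and Dunnett's test.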
(In general: In western blotting, separated proteins are transferred to a membrane and probed.)

The target of data set [2] is Histone deacetylase 1 (Homo sapiens, UniProt Q13547). The data set can be described thus: Inhibition of recombinant human C-terminal FLAG/His-tagged HDAC1 (1 to 482 residues) expressed in Sf9 insect cells using Z-(Ac)Lys-AMC as substrate measured after 90 mins by fluorescence assay. The gist of the method: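 Incubated with inhibitor in DMSO and fluorogenic substrate Z-(Ac)Lys-AMC (126 µM, as added) for 90 min at 37 °C. Stopped with trichostatin A plus trypsin for 30 min at 37 °C; fluorescence read at ex 390/em 460 nm.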

A short description of data set [3]: Inhibition of HDAC1/2/3/8 in human HCT-116 cells assessed as increase in H3K9/14 acetylation at 10 uM measured after 12 to 24 hrs by Western blot analysis relative to control. The class given is cell-based. The note with it: hct-116, 10 µM, time 12-24 hrs. The gist of the method:
as §1

For data set [4], the system named is HCT-116. The data set can be described thus: Cytotoxicity against human HCT-116 cells assessed as reduction in cell viability measured after 48 hrs by MTT assay. Type of data set: functional, cell-based. The note with it: HCT-116, 48 h. Put shortly:
(§2)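 HCT-116 cells grown in DMEM with 10% FBS, 2 mM L-glutamine and antibiotics. 2.5×10^4 cells/well treated in triplicate at 50, 25, 10, 5 and 1 µM for 12, 24 or 48 h. Then MTT 0.5 mg/ml for 3 h, supernatant removed, formazan dissolved in isopropanol, absorbance read at 570 nm. IC50 derived from the concentration series.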
(In general: Tetrazolium assays rely on reduction of a dye to a coloured formazan, in cell work by metabolically active cells.)

In data set [5] the target is T1, Protein deacetylase HDAC6 (Homo sapiens). The data set can be described thus: Inhibition of HDAC6 in human U-937 cells assessed as increase in Hsp90(AcLys294) acetylation at 10 uM measured after 12 to 24 hrs by Western blot analysis. The class given is cell-based. As to conditions: time 12-24 hrs. Put shortly:
as §1

Data set [6] deals with HCT-116. Briefly: Cytotoxicity against human HCT-116 cells assessed as cell viability at 50 uM measured after 48 hrs by MTT assay relative to control. The note with it: read-out: Activity. The class given is functional. The gist of the method: as §2
Data set [7] concerns HCT-116. The data set can be described thus: Cytotoxicity against human HCT-116 cells assessed as reduction in cell viability measured after 24 hrs by MTT assay. The note with it: HCT-116, 24 h. Type of data set: functional, cell-based. The gist of the method: as §2
Data set [8] has as its target T1, Protein deacetylase HDAC6 (Homo sapiens). Briefly: Inhibition of HDAC6 in human HCT-116 cells assessed as increase in Hsp90(AcLys294) acetylation at 10 uM measured after 12 to 24 hrs by Western blot analysis. The class given is cell-based. The note with it: time 12-24 hrs. Put shortly: as §1
Data set [9] relates to U-937. The data set can be described thus: Cytotoxicity against human U-937 cells assessed as reduction in cell viability measured after 48 hrs by MTT assay. Type of data set: functional, cell-based. As to conditions: U-937, 48 h. The gist of the method: (§3)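 U937 cells grown in RPMI-1640 with 10% FBS, 2 mM L-glutamine and penicillin-streptomycin. 2.5×10^4 cells/well treated in triplicate at 50, 25, 10, 5 and 1 µM for 12, 24 or 48 h. MTT 0.5 mg/ml added for 3 h, plate centrifuged 5 min at 1200 rpm, crystals dissolved in isopropanol, A570 read. IC50 derived from the concentration series.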

Data set [10] has as its system U-937. Briefly: Cytotoxicity against human U-937 cells assessed as reduction in cell proliferation at 50 uM measured after 48 hrs by MTT assay relative to control. Type of data set: functional. On the set-up: scale not given: the % may be the effect or the level left. The gist of the method: as §3
The target in data set [11] is T2, Protein deacetylase HDAC6 (Homo sapiens, UniProt Q9UBN7).
T2 sequence (Q9UBN7 whole entry): T1 sequence (whole entry)
Briefly: Inhibition of recombinant human full length N-terminal GST-tagged HDAC6 expressed in baculovirus infected Sf9 cells using Z-(Ac)Lys-AMC as substrate measured after 90 mins by fluorescence assay.

Data set [12] in a line: Inhibition of HDAC1/2/3/8 in human U-937 cells assessed as increase in H3K9/14 acetylation at 10 uM measured after 12 to 24 hrs by Western blot analysis. The class given is cell-based. The note with it: u-937, 10 µM, time 12-24 hrs. The gist of the method: as §1
The target of data set [13] is T1, Protein deacetylase HDAC6 (Homo sapiens). Briefly: Inhibition of HDAC6 in human U-937 cells assessed as increase in alpha-tubulin acetylation at 10 uM measured after 12 to 24 hrs by Western blot analysis relative to control. The class given is cell-based. As to conditions: time 12-24 hrs. Put shortly:
as §1

The test system of data set [14] is HCT-116. Briefly: Induction of apoptosis in human HCT-116 cells assessed as increase in PARP cleavage at 10 uM measured after 24 hrs by Western blot analysis. The class given is functional, cell-based. Put shortly:
as §1

Data set [15] concerns U-937. Briefly: Induction of apoptosis in human U-937 cells assessed as increase in PARP cleavage at 10 uM measured after 24 hrs by Western blot analysis. The class given is functional, cell-based. Put shortly: as §1
The subject of data set [16] is HCT-116. Briefly: Cytotoxicity against human HCT-116 cells assessed as reduction in cell proliferation at 10 uM measured after 48 hrs by MTT assay relative to control. Type of data set: functional. On the set-up: scale not given: the % may be the effect or the level left. The gist of the method: as §2
In data set [17] the target is T3, Histone deacetylase 8 (Homo sapiens, UniProt Q9BY41).
T3 sequence (Q9BY41 whole entry): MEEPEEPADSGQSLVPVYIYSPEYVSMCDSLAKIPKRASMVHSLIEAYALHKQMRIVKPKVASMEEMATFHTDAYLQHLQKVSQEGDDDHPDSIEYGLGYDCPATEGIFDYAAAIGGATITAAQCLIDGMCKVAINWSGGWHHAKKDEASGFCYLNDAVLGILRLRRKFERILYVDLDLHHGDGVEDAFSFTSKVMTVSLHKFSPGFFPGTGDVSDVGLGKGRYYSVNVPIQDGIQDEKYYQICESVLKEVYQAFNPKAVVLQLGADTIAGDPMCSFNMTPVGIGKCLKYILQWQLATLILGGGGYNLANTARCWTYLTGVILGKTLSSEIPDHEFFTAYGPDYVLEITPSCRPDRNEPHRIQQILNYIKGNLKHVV
The data set can be described thus: Inhibition of recombinant human HDAC8 using Fluor-de-Lys as substrate measured after 1 hr by fluorescence assay.

Data set [18] deals with HCT-116. The data set can be described thus: Cytotoxicity against human HCT-116 cells assessed as reduction in cell proliferation at 25 uM measured after 48 hrs by MTT assay relative to control. The class given is functional. Also noted: scale not given: the % may be the effect or the level left. The note with it: time 12 hrs, in the assay text read “after 12 hrs” for “after 48 hrs”. Put shortly:
as §2

In data set [19] the test system is HCT-116. Briefly: Cytotoxicity against human HCT-116 cells assessed as reduction in cell viability measured after 12 hrs by MTT assay. Type of data set: functional, cell-based. The note with it: HCT-116, 12 h. Put shortly: as §2
Data set [20] can be described thus: Cytotoxicity against human PBMC cells assessed as reduction in cell viability at 45 uM measured after 24 to 48 hrs by GUAVA easyCyte cytometric method. As to conditions: time 24-48 hrs. The class given is cell-based. Put shortly: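 PBMCs seeded at 1.5 x10^6/mL in complete medium and exposed to 15, 45 or 90 µM test compound, or DMSO vehicle, for 24 h and 48 h. Percentage of viable cells determined by flow cytometry with ViaCount reagent.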

For data set [21], the system named is HCT-116. The data set can be described thus: Cytotoxicity against human HCT-116 cells assessed as reduction in cell proliferation at 10 uM measured after 24 hrs by MTT assay relative to control. Also noted: scale not given: the % may be the effect or the level left. The class given is functional. Put shortly:
as §2

Active and inactive are the calls of the source. No cut-off for these calls is given here. Where only a bound is given, the exact number is not on record here.

By IC50 is commonly meant the point on the concentration scale where inhibition reaches its midpoint.

Histone deacetylase 1, sequence (Q13547 whole entry, the tested form may be a part): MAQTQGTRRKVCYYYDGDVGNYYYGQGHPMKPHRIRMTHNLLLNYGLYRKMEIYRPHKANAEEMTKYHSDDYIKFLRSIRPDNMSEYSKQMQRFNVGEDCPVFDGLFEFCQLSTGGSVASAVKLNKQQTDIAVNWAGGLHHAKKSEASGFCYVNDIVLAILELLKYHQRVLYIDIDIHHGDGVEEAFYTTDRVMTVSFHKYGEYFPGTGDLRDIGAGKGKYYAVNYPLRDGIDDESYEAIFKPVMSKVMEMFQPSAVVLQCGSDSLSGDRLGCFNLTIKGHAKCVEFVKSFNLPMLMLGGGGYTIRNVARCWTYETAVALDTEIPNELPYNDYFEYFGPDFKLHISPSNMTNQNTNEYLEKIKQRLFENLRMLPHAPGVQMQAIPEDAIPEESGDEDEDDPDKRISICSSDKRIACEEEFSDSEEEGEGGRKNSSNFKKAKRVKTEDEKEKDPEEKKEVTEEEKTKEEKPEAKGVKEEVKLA

Regarding `O=C(NO)c1ccc(COc2c(-c3ccccc3)c3ccccc3[nH]c2=O)cc1`, the fold change (FC) in [1] is more than 9; in data set [3], 2; in [13], more than 9. Besides, the IC50 in [2] was 6.6 µM; in data set [4] it was 15 µM; in data set [7], 33.4 µM; in [9], 27.9 µM; in data set [11] it was 0.147 µM. The inhibition entry in data set [5] and in [8] was “Active” throughout. In data set [6], the viability at 50 µM was 10%. The Activity in data set [10] is reported as 60%. Moreover, in data set [12], the “inhibition (INH)” value is reported as “Active”.
`CCN(CC)Cc1ccc(Cn2c(=O)c(OCc3ccc(C(=O)NO)cc3)c(-c3ccccc3)c3ccccc32)cc1`: the fold change (FC) in data set [1] is more than 9; in [3], 2; in data set [13], more than 9. Also, the outcome in data set [14] and in data set [15] was Active. Besides, the half-inhibitory concentration (IC50) is 3.6 µM in [4]; 11.6 µM in data set [7]; 0.55 µM in [17]; 13.5 µM in [19]; 40.6 µM in [9]. In addition, in data set [5], the inhibition result was “inactive”. Besides, the Activity in data set [16] was 90%; in [18] it was 80%; in [10], 60%; in [20], “Toxic”; in data set [21], 50%. The Kapp in data set [17] (human, 1 h) came to 0.36 µM. Further, the inhibition result in data set [8] is “Active”. Besides, the “inhibition (INH)” value in data set [12] is recorded as “Active”.
